Data published in ChEMBL document CHEMBL4393678, “Novel Tetrahydroquinazolinamines as Selective Histamine 3 Receptor Antagonists for the Treatment of Obesity” (J Med Chem, 2019).
The source made the active and inactive calls. The calls are words filed in the database; no cut-off is given here.

How the values were obtained:
Mus musculus [1] = assay: Anorexic effect in 12 hrs fasted db/db-induced obese C57BL/6J mouse model assessed as reduction in cumulative food intake at 20 mg/kg, ip pretreated for 30 mins followed by food addition measured after 4 hrs; type: functional, organism-based
[2] = molecular target: Histamine H1 receptor (Homo sapiens) (UniProt P35367); assay: Antagonist activity at H1R (unknown origin) expressed in HEK293 cells harboring luc2P/NFAT-RE plasmid at 10 uM after 6 to 8 hrs by luciferase reporter gene assay; type: cell-based
Outline: (§1)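 NFAT-RE luciferase assay in HEK293T cells transiently co-transfected with luc2P/NFAT-RE plasmid and receptor plasmid. Cells plated in DMEM and incubated overnight at 37 °C, 5% CO₂. Compounds and reference ligands applied for 6-8 h. Luciferase read after adding Bright-Glo substrate (1 mg/ml final).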

Histamine H3 receptor [3] = molecular target: T1, Histamine H3 receptor (Homo sapiens, UniProt Q9Y5N1); assay: (§2) Antagonist activity at recombinant human Gi-coupled H3 receptor expressed in HEK293T cells assessed as reduction in histamine-induced inhibition of forskolin-stimulated cAMP accumulation preincubated for 10 to 15 followed by histamine addition for 10 mins and subsequent forskolin-stimulation by Glo-sensor assay; type: functional, cell-based
[4] = molecular target: Histamine H1 receptor (Homo sapiens) (UniProt P35367); assay: Agonist activity at H1R (unknown origin) expressed in HEK293 cells harboring luc2P/NFAT-RE plasmid at 10 uM after 6 to 8 hrs by luciferase reporter gene assay; type: cell-based; outline: as §1
[5] = molecular target: Histamine H4 receptor (Homo sapiens) (UniProt Q9H3N8); assay: as §2, with “H4” for “H3”, “accumulation at 10 uM” for “accumulation”; type: functional, cell-based
[6] = molecular target: Histamine H4 receptor (Homo sapiens) (UniProt Q9H3N8); assay: Agonist activity at recombinant human Gi-coupled H4 receptor expressed in HEK293T cells assessed as inhibition of forskolin-stimulated cAMP accumulation at 10 uM preincubated for 10 to 15 followed by forskolin-stimulation by Glo-sensor assay; type: functional, cell-based
Histamine H2 receptor [7] = molecular target: T2, Histamine H2 receptor (Homo sapiens, UniProt P25021); assay: Agonist activity at recombinant human Gs-coupled H2 receptor expressed in HEK293T cells assessed as inhibition of forskolin-stimulated cAMP accumulation at 10 uM preincubated for 10 to 15 followed by forskolin-stimulation by Glo-sensor assay relative to control; type: functional, cell-based; set-up: scale not given: the % may be the effect or the level left
Outline: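 HEK293T cells were transiently co-transfected with GloSensor-22F cAMP plasmid and human H2R plasmid, then held 15–18 h at 37 °C in 5% CO2. Cells were loaded with sodium luciferin (1 mg/ml) for 90 min. Agonist mode used 10 µM compound, with luminescence read directly after 10–15 min. Screening was in triplicate, scored as ≥50% change versus control.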

Histamine H2 receptor [8] = molecular target: T2, Histamine H2 receptor; assay: Agonist activity at recombinant human Gs-coupled H2 receptor expressed in HEK293T cells assessed as inhibition of forskolin-stimulated cAMP accumulation preincubated for 10 to 15 followed by forskolin-stimulation by Glo-sensor assay; type: functional, cell-based
Mus musculus [9] = assay: Anti-obesity activity in high fat diet-induced obese C57BL/6J mouse model assessed as reduction in body fat mass at 10 mg/kg, po measured after 6 weeks relative to control by NMR-based magnetic resonance imaging analysis; type: functional; set-up: scale not given: the % may be the effect or the level left
Outline: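 Male C57BL/6J mice on high-fat diet dosed orally for six weeks against a vehicle-treated high-fat diet group and a chow group. Body composition (fat mass, lean mass, % body fat) measured by EchoMRI live scanning. n=5-6. One-way ANOVA with Newman-Keuls test.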

Mus musculus [10] = assay: Anti-obesity activity in high fat diet-induced obese C57BL/6J mouse model assessed as change in body weight at 10 mg/kg, po measured after 6 weeks (reference value: 3.86 +/- 0.99 g); type: functional
Outline: (§3)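 Male C57BL/6J mice (6–8 weeks, 22–25 g) on high-fat diet, with a normal-chow group included. Daily chronic oral dosing against vehicle for six weeks. Percent body weight change followed over the treatment days, and net body weight change taken at six weeks. n=5-6 per group. Two-way ANOVA, or one-way ANOVA with Newman-Keuls test.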

Mus musculus [11] = assay: Anti-obesity activity in high fat diet-induced obese C57BL/6J mouse model assessed as reduction in body weight at 10 mg/kg, po; type: functional, organism-based; conditions: TDE = time-dependent effect; outline: as §3
Mus musculus [12] = assay: Anorexic effect in high fat diet-induced obese C57BL/6J mouse model assessed as reduction in cumulative food intake at 10 mg/kg, po pretreated for 30 mins followed by food addition measured after 4 hrs relative to control; type: functional; set-up: scale not given: the % may be the effect or the level left
Outline: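 Male C57BL/6J mice on high-fat diet, starved 12 h (8 am–8 pm) with water available, housed singly. Oral dose in 5% gum acacia in normal saline, vehicle group alongside. Food given 30 min after dosing, and cumulative intake measured over the 4 h night phase (9 pm–1 am). One-way ANOVA with Newman-Keuls test.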

Histamine H3 receptor [13] = molecular target: T1, Histamine H3 receptor; assay: Displacement of [3H]N-alpha-methylhistamine from recombinant human H3 receptor expressed in HEK293T cells measured after 90 mins by liquid scintillation counting method; type: cell-based
[14] = Drug level in C57BL/6J mouse brain assessed as metabolite formation treated with 4-(4-Methoxyphenyl)-8-methyl-5,6,7,8-tetrahydroquinazolin-2-amine at 20 mg/kg, po by LC-MS/MS analysis; type: ADME, organism-based; conditions: in vivo
Outline: (§4)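 After a single 20 mg/kg oral dose in fasted male C57BL/6J mice (n=5 per time point), the demethylated metabolite was measured by LC-MS/MS (m/z 256.1→240.1) in serum and brain homogenate up to 24 h. Metabolite/parent AUC ratio was derived.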

[15] = Drug level in C57BL/6J mouse serum assessed as metabolite formation treated with 4-(4-Methoxyphenyl)-8-methyl-5,6,7,8-tetrahydroquinazolin-2-amine at 20 mg/kg, po by LC-MS/MS analysis; type: ADME, organism-based; conditions: in vivo; outline: as §4
[16] = molecular target: T3, Cholecystokinin receptor type A (Homo sapiens, UniProt P32238); assay: Displacement of [I125]bolton hunter-CCK-8S from recombinant human CCK1 receptor expressed in stable CHO cells measured after 1 to 2 hrs by microscintillation counting method; type: cell-based
T3 sequence (P32238 whole entry): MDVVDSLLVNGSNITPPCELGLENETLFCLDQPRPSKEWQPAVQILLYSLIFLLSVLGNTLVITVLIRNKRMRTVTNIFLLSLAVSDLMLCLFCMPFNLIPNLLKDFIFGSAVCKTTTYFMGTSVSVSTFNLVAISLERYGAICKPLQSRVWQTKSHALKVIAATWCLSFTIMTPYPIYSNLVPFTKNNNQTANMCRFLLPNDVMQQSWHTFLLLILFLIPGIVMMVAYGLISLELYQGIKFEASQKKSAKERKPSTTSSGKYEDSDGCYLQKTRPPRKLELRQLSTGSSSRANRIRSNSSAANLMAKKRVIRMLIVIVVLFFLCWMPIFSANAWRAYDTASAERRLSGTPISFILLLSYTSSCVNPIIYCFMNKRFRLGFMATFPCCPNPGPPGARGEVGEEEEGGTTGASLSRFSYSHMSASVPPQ

T2 sequence (P25021 whole entry): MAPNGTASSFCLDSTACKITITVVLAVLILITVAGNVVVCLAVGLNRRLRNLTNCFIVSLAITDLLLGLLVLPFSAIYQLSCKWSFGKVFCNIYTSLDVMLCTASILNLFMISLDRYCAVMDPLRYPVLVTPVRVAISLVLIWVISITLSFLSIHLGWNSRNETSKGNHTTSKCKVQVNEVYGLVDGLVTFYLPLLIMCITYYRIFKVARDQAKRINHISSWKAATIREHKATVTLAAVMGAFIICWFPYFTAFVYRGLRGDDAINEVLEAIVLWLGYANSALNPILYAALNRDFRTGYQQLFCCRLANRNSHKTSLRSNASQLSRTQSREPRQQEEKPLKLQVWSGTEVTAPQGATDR
Histamine H4 receptor (Homo sapiens), sequence (Q9H3N8 whole entry): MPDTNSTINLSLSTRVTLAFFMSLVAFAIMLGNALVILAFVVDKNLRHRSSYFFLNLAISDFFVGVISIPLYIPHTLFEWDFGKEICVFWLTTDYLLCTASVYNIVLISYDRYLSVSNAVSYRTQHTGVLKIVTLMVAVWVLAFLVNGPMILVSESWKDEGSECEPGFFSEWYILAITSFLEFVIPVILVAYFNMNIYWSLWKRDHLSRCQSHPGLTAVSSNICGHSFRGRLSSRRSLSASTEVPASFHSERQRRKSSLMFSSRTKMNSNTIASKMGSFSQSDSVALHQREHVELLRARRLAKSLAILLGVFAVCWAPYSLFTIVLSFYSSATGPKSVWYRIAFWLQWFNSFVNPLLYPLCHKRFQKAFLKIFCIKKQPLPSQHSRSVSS
Histamine H1 receptor (Homo sapiens), sequence (P35367 whole entry): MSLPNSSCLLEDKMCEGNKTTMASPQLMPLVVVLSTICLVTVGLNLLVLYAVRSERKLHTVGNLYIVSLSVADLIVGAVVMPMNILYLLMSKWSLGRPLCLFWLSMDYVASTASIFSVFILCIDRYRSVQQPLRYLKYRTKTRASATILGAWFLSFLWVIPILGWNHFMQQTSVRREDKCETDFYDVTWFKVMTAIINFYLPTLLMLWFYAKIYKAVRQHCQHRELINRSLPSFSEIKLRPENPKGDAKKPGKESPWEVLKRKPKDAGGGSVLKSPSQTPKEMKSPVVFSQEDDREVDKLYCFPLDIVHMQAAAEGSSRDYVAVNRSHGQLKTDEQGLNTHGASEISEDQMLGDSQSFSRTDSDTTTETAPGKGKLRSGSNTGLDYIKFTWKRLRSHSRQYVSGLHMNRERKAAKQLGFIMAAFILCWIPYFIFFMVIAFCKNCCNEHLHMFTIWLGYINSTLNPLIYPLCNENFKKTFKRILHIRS
T1 sequence (Q9Y5N1 whole entry): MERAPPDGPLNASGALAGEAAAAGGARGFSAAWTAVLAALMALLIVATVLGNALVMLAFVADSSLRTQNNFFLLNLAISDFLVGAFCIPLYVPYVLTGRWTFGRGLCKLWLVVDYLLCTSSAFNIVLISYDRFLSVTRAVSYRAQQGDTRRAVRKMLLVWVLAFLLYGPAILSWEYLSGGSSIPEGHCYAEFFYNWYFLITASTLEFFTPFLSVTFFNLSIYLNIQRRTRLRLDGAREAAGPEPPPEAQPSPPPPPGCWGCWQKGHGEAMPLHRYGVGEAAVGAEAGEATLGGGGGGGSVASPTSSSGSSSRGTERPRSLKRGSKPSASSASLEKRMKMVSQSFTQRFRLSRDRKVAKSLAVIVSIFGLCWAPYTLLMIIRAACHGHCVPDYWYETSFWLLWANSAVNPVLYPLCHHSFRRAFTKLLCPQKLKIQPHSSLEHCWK

| Structure (SMILES) | inhibition [2] | IC50 (Histamine H3 receptor [3]) [µM] | Activity [4] | inhibition [5] | Activity [6] | Activity (Histamine H2 receptor [7]) [%] | EC50 (Histamine H2 receptor [8]; read-out: EC50) [µM] | also measured |
| --- | --- | --- | --- | --- | --- | --- | --- | --- |
| CC(N)(Cc1cnc[nH]1)C(=O)O (racemic) | – | – | – | – | – | – | – | Activity (Mus musculus [1]): inactive |
| CC1CCCc2c(-c3ccc(Br)cc3)nc(N)nc21 (stereo not drawn) | inactive | 3.1 | inactive | inactive | inactive | < 50 | – | EC50 (Histamine H2 receptor [8]): Not Active |
| C[C@H]1CNCCc2ccc(Cl)cc21 [LORCASERIN] | – | – | – | – | – | – | – | Activity (Mus musculus [9]): 22.4%; Activity (Mus musculus [10]): 0.95 g; Activity (Mus musculus [11]): Tde; Activity (Mus musculus [12]): 40% |
| CC1CCCc2c(-c3cccc(O)c3)nc(N)nc21 (stereo not drawn) | inactive | 4.61 | inactive | inactive | inactive | < 50 | – | EC50 (Histamine H2 receptor [8]): Not Active |
| COc1cccc(-c2nc(N)nc3c2CCCC3C)c1 (stereo not drawn) | inactive | 0.07 | inactive | inactive | inactive | 50 | 0.25 | – |
| CC1CCCc2c(-c3ccc(Cl)cc3)nc(N)nc21 (stereo not drawn) | inactive | 0.9 | inactive | inactive | inactive | 50 | 0.08 | – |
| CCCCc1cc(-c2ccc(OC)cc2)nc(N)n1 | inactive | 4.45 | inactive | inactive | inactive | – | 5.18 | EC50 (Histamine H2 receptor [8]; read-out: pEC50 (converted)): 5.25 µM |
| Cc1ccc(C2(O)CCN(c3nc(C)nc4ccsc34)CC2)nc1 | – | – | – | – | – | – | – | Ki (Histamine H3 receptor [13]): 0.00607 µM |
| CC1CCCc2c(-c3cccc4ccccc34)nc(N)nc21 (stereo not drawn) | inactive | 2.71 | inactive | inactive | inactive | < 50 | – | EC50 (Histamine H2 receptor [8]): Not Active |
| CC1CCCc2c(-c3cccnc3)nc(N)nc21 (stereo not drawn) | inactive | 6.8 | inactive | inactive | inactive | < 50 | – | EC50 (Histamine H2 receptor [8]): Not Active |
| COc1ccc(-c2nc(N)nc3c2CCCC3)cc1 | inactive | 2.75 | inactive | inactive | inactive | – | 1.39 | EC50 (Histamine H2 receptor [8]; read-out: pEC50 (converted)): 1.29 µM |
| CC1CCCc2c(-c3ccc(C#N)cc3)nc(N)nc21 (stereo not drawn) | inactive | 5.5 | inactive | inactive | inactive | < 50 | – | EC50 (Histamine H2 receptor [8]): Not Active |
| COc1ccc(-c2nc(N)nc3c2CC(C)CC3)cc1 (stereo not drawn) | inactive | 4.68 | inactive | inactive | inactive | 50 | 2.12 | – |
| CC1CCCc2c(-c3ccc(O)cc3)nc(N)nc21 (stereo not drawn) | – | – | – | – | – | – | – | Drug metabolism [14]: Metabolite_Detected; Drug metabolism [15]: Metabolite_Detected |
| CC1CCCc2c(-c3ccccc3)nc(N)nc21 (stereo not drawn) | inactive | 1.3 | inactive | inactive | inactive | 50 | 0.1 | – |
| CC1CCCc2c(-c3ccc(F)cc3)nc(N)nc21 (stereo not drawn) | inactive | 0.56 | inactive | inactive | inactive | – | 0.08 | – |
| CC1CCCc2c(-c3cccc(Br)c3)nc(N)nc21 (stereo not drawn) | inactive | 0.09 | inactive | inactive | inactive | 50 | 0.84 | EC50 (Histamine H2 receptor [8]; read-out: pEC50 (converted)): 0.316 µM |
| Cc1ccc(-c2nc(N)nc3c2CCCC3C)cc1 (stereo not drawn) | inactive | 2.93 | inactive | inactive | inactive | 50 | 0.88 | – |
| CC1CCCc2c(-c3ccc([N+](=O)[O-])cc3)nc(N)nc21 (stereo not drawn) | inactive | 12.3 | inactive | inactive | inactive | 50 | 5.29 | EC50 (Histamine H2 receptor [8]; read-out: pEC50 (converted)): 5.37 µM |
| c1ccc(CNc2ccnc(Nc3ccc(OCCN4CCCCC4)cc3)n2)cc1 | – | – | – | – | – | – | – | Ki (Histamine H3 receptor [13]): 0.00449 µM |
| COc1ccc(-c2nc(NC(=O)c3cc4ccccc4n3CC(=O)O)ncc2CC2CCCCC2)c(OC)c1 | – | – | – | – | – | – | – | IC50 [16]: < 0.05 µM |
| CC1CCCc2c1nc(N)nc2C1CCCCC1 (stereo not drawn) | inactive | 0.24 | inactive | inactive | inactive | 50 | 0.36 | – |
